Bioassay records deposited in PubChem by several laboratories.
EBNA-1 inhibitor: EBNA-1 DNA-binding inhibitors, primary screen, biochemical, fluorescence polarization; inhibition, % at 14.8 µM; 300,000 tested, 0.34% active; in the data active = inhibition above about 28%
NS3 helicase inh: inhibitors of HCV NS3 helicase, primary screen, biochemical, Cy5 molecular beacon fluorescence; Hepatitis C virus NS3 helicase; NS3 helicase DNA unwinding; inhibition, % at 10.9 µM; 290,000 tested, 0.56% active; AID 1800, 2009;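 active = inhibition above the mean of all tested compounds plus 3 SD, set per campaign, cut at about 35% in these data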;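 note: 0% = DMSO wells and 100% = thioflavine S control wells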
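Assay system: hepatitis C virus NS3 helicase domain fragment enzyme. Also added: annealed dual-labelled DNA beacon duplex, ATP-started. Timing: 1 h reaction at 25 °C, ATP-initiated. Technique: Cy5 fluorescence at 0 and 60 min, beacon hairpin quenching. Evaluation: % inhibition of unwinding. Replication: one well per compound.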
HCV core dimer: inhibitors of HCV core protein dimerization, primary screen, biochemical, TR-FRET, high-throughput; TR-FRET GST/Flag-core106 dimerization, 1536-well; inhibition, % at 5 µM; 300,000 tested, 0.33% active; AID 1899, 2009;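 active = inhibition above the mean of all tested compounds plus 3 SD, set per screening campaign, cut at about 45% in these data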
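System: GST/Flag-tagged HCV core106 proteins. Incubation: compound-protein-antibody incubation 4 h at 22.5 °C. Technique: HTRF with 340 nm excitation, 617/671 nm emission. Medium: KF-containing HEPES buffer, pH 7.45, DTT, CHAPS, BSA. Read-out: inhibition (%) from 671 over 617 nm ratio. Also added: Eu(K)-anti-GST 90 ng/mL plus XL665-anti-Flag 1 µg/mL.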
ZTA counter: ZTA (EBV) inhibition in EBNA-1 counter-screen; ZTA-DNA binding, fluorescence polarization; inhibition, % at 11 µM; 320,000 tested, 0.15% active; in the data active = inhibition above about 33%
Target sequence (P03206 whole entry, looked up): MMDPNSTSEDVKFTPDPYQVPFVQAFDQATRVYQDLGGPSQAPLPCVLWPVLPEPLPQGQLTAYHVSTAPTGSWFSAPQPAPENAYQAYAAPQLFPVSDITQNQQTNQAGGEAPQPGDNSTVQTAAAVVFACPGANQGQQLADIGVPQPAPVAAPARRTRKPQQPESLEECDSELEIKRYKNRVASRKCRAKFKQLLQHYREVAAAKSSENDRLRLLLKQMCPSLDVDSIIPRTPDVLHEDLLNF
UBC9 SUMO inh: inhibitors of in vitro SUMOylation cascade, primary screen, biochemical, HTRF, uHTS; SUMO-conjugating enzyme UBC9 (Homo sapiens), P63279; HTRF SUMOylation assay, SAE1/SAE2 + UBC9; inhibition, % at 35 µM; 290,000 tested, 0.36% active; AID 2006, 2009; in the data active = inhibition above about 50%, passing the limit was not always enough
Target sequence (P63279 whole entry, looked up): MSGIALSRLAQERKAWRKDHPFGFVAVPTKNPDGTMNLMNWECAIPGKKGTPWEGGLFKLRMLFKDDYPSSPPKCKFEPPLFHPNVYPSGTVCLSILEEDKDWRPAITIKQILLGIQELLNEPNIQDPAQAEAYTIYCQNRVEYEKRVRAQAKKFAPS
NS3 hel confirm: HCV NS3 helicase inhibitors, retest, confirmation, biochemical, Cy5 molecular beacon fluorescence, triplicate; shares compounds with NS3 helicase inh; NS3 helicase DNA unwinding; inhibition, % at 10.9 µM; 1,600 tested, 31% active; AID 1943, 2009;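 active = inhibition above the mean of all tested compounds plus 3 SD, cutoff set per campaign, cut at about 36% in these data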
FID counter trip: compounds displacing fluorescent DNA intercalator, artefact control for HCV NS3 helicase inhibitor project, biochemical, FID fluorescence, triplicate. DNA fluorescent intercalator displacement. 1,600 tested, 4% active. inhibition, % at 7.9 µM. shares compounds with NS3 helicase inh. AID 1945, 2009; in the data active = inhibition above about 37%;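 note: 0% = vehicle and 100% = reference compound; higher means more displacement of ethidium bromide from the DNA hairpin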
FID counter DR: compounds displacing fluorescent intercalator from DNA, dose response, counter-screen for HCV NS3 helicase inhibitor project, biochemical, fluorescence | IC50, µM | fluorescent intercalator displacement from DNA | 120 tested, under 10 active | shares compounds with NS3 helicase inh | AID 2172, 2009; call rule not given here
* = called active by the depositor; · = not tested or not shown. This is a sample that favours compounds with a hit; in the whole collection about 1.4% have one here.

SMILES | EBNA-1 inhibitor | NS3 helicase inh | HCV core dimer | ZTA counter | UBC9 SUMO inh | NS3 hel confirm | FID counter trip | others
CC1=NN(C(N)=S)C(=O)C1N=Nc1ccc(C)c(Br)c1 (stereo not drawn) | 4 | 40* | -15 | -9 | -19 | -19 | 13
Cc1ccc(-c2cc(-c3ccccc3O)nc(N/N=C/c3cccnc3)n2)cc1 | -3 | -3 | 19 | -6 | 53* | · | ·
Cc1cccc(-c2nc3ccccc3c(=O)n2NC(=S)N(C)C)c1 | 3 | 39* | -4 | -4 | -4 | -1 | -10
CC(C)c1nc2sc3c(=S)nc[nH]c3c2c2c1CCC2 | -2 | 6 | 43 | 1 | 6 | · | ·
COc1ccc(-c2c(-c3cccc(C)c3)oc3ccc(-c4ccc5c(c4)OCO5)cc23)cn1 | 20 | · | -15 | -3 | · | · | ·
Cc1c(C(=O)Nc2ccc(S(=O)(=O)N3CCOCC3)cc2)cccc1[N+](=O)[O-] | -7 | 9 | -2 | -22 | 7 | · | ·
O=C(CCCN1C(=O)/C(=C/c2ccco2)SC1=S)Nc1ccccc1C(=O)O | 5 | 46* | 6 | 23 | 68 | 73* | 26
O=C(CNc1cccc2ccccc12)N/N=C/c1ccc(C(=O)O)cc1 | -3 | 18 | -14 | -5 | 77* | · | ·
COc1ccc(NC(=O)Cc2cccs2)c(OC)c1 | -10 | -1 | 4 | -6 | 17 | · | ·
Cc1ccc(-c2csc(NC(=O)c3ccc(Br)cc3)c2C(=O)O)cc1 | 2 | 42* | 20 | -8 | 27 | 69* | -1
COc1ccccc1NC(=O)c1c[nH]c2ccccc12 | -18 | 3 | -5 | 6 | -14 | · | ·
CC(C)N1C(=O)CC(Nc2ccc(N3CCOCC3)cc2)C1=O (stereo not drawn) | -12 | 39* | -1 | 10 | -14 | -2 | -5
N#Cc1ccc(OCC(=O)N2CCCC2=O)cc1 | · | · | · | -4 | · | · | ·
CC(C)CCSc1nc(N)c(C#N)cc1C#N | -7 | 0 | 64* | 4 | 2 | · | ·
Cc1ccc(N2CCN(S(=O)(=O)c3ccc4c(c3)n(C)c(=O)c(=O)n4C)CC2C)cc1 (stereo not drawn) | -3 | 0 | -2 | 2 | 3 | · | ·
CCN(CC)CCN1C(=O)C(=O)/C(=C(/O)c2ccc(S(=O)(=O)N3CCOCC3)cc2)C1c1ccc(C(C)(C)C)cc1 (stereo not drawn) | -3 | 46* | -7 | -6 | -12 | -6 | -21
Cc1ccc(C)c(OCCC(=O)N2CCN(S(=O)(=O)c3cc(C)ccc3C)CC2)c1 | -7 | · | 6 | 4 | · | · | ·
O=C(O)c1ccc(S(=O)(=O)N(CCc2ccccc2)Cc2ccc(Cl)cc2)cc1 | 3 | 45* | 7 | -11 | 11 | 32 | 11
O=C(CNc1ccc2ccccc2c1)N/N=C/c1ccc(C(=O)O)cc1 | 7 | 1 | -6 | 16 | 19 | · | ·
COc1ccc(-c2cc(=O)oc3cc(OCC(=O)N4C[C@H]5C[C@@H](C4)c4cccc(=O)n4C5)ccc23)cc1 | 2 | -12 | 0 | -1 | 2 | · | ·
CC1=NN(c2ccc(C)c(C)c2)C(=O)/C1=C\C=C\c1ccc([N+](=O)[O-])o1 | -10 | 40* | 63* | -1 | 38 | 15 | 33
O=C(COC(=O)c1ccc(NS(=O)(=O)c2cccs2)cc1)NCc1ccco1 | 7 | 29 | 72* | -1 | 44 | · | ·
COc1ccc(C(=O)c2coc3c2C(=O)C(=O)c2ccccc2-3)cc1 | 7 | 41* | -1 | 3 | 16 | -8 | -3
CCCCNc1n[n+](C)c(-c2cccc(C)c2)s1 | · | · | · | · | -12 | · | ·
